Data set [1] concerns Pichia kudriavzevii. In words: Antifungal activity against fluconazole-resistant Candida krusei clinical isolate 2159 in presence of 8 ug/ml fluconazole by broth microdilution method. The data set is classed as functional. To be noted: for MIC80: Pichia kudriavzevii, isolate 2159. The procedure, abridged: (§1)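 Broth microdilution per CLSI/NCCLS M27-A2 against FLC-resistant clinical isolates. MIC80 read for each compound alone and with fluconazole at 8.0 μg ml–1. C. albicans ATCC 90028 served as quality control. Curcumin was the positive control.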
In general terms: In broth dilution the organism is exposed to a series of concentrations in liquid medium.

For data set [2], the system named is Candida albicans. In words: Antifungal activity against fluconazole-resistant Candida albicans clinical isolate 103 by broth microdilution method. In kind it is functional. A digest of the protocol: as §1
Data set [3] has as its system Candida albicans. In words: Antifungal activity against fluconazole-resistant Candida albicans clinical isolate 103 in presence of 8 ug/ml fluconazole by broth microdilution method. To be noted: for MIC80: Candida albicans, isolate 103. The data set is classed as functional. The procedure, abridged: as §1
The test system of data set [4] is Candida tropicalis. In words: Antifungal activity against fluconazole-resistant Candida tropicalis clinical isolate 087 in presence of 8 ug/ml fluconazole by broth microdilution method. The data set is classed as functional. Conditions: for MIC80: Candida tropicalis, isolate 087. The procedure, abridged: as §1
Data set [5] has as its system Candida tropicalis. In words: Antifungal activity against fluconazole-resistant Candida tropicalis clinical isolate 087 by broth microdilution method. In kind it is functional. The procedure, abridged: as §1
The subject of data set [6] is Pichia kudriavzevii. In words: Antifungal activity against fluconazole-resistant Candida krusei clinical isolate 2159 by broth microdilution method. In kind it is functional. The procedure, abridged:
as §1

Data set [7] is described as follows: Cytotoxicity against HUVEC assessed as cell viability at 16 ug/ml after 24 hrs by MTT assay relative to control. In kind it is cell-based. Conditions: human, HUVEC cells; read-out: Activity. A digest of the protocol:
(§2)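 HUVECs grown in DMEM with 10% FCS and 100 μg ml–1 streptomycin, 5% CO2, 37 °C. Cells exposed to compounds at 16 and 32 μg ml–1 for 24 h, then incubated with MTT solution (5 mg ml–1) for 3 h. Optical density read at 570 nm. Viability expressed as percentage relative to drug-free control.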
For orientation: Tetrazolium dyes change colour on reduction, which living cells bring about.

Data set [8] can be described thus: Cytotoxicity against HUVEC assessed as cell viability at 32 ug/ml after 24 hrs by MTT assay relative to control. The data set is classed as cell-based. To be noted: human, HUVEC cells; read-out: Activity. The procedure, abridged:
as §2

≈ marks a conversion by molar mass, not a printed value.

What is called MIC80 is the lowest concentration that inhibits either 80% of growth or 80% of the strains tested, depending on the study. On to `CN(C)c1ccc(/C=C2\CC/C(=C\c3ccc(N(C)C)cc3)C2=O)cc1`, for which the results for the “fractional inhibitory concentration index (FICI)” value in the data set on Pichia kudriavzevii [1], in the data set on Candida albicans [3] and in the data set with Candida tropicalis [4] were more than 1.06, more than 1.06 and 1.06, respectively. For the same compound, the MIC80 in the data set with Pichia kudriavzevii [1] was more than 64 µg/mL; against Candida albicans [2], more than 64 µg/mL; in the data set with Candida albicans [3] it was more than 64 µg/mL; with Candida tropicalis [4], 64 µg/mL; in the data set with Candida tropicalis [5] it was more than 64 µg/mL; against Pichia kudriavzevii [6], more than 64 µg/mL.

For `COc1ccc(/C=C/C(=O)/C=C/c2ccc(OC)c(OC)c2)cc1OC`, the “fractional inhibitory concentration index (FICI)” value with Pichia kudriavzevii [1] is reported as more than 1.06; with Candida albicans [3], more than 1.06; with Candida tropicalis [4] it was 0.125. Also, the MIC80 in the data set on Pichia kudriavzevii [1] was more than 64 µg/mL; in the data set on Candida albicans [2], more than 64 µg/mL; in the data set on Candida albicans [3], more than 64 µg/mL; with Candida tropicalis [4], 4 µg/mL; in the data set on Candida tropicalis [5] it was more than 64 µg/mL; against Pichia kudriavzevii [6], more than 64 µg/mL. Further, the viability at 24 h, 16 ug/ml in data set [7] stood at 67%. The viability at 24 h, 32 ug/ml in data set [8] stood at 55%.

Turning to `COc1ccc(/C=C2\CC/C(=C\c3ccc(OC)cc3)C2=O)cc1`, the “fractional inhibitory concentration index (FICI)” value with Pichia kudriavzevii [1] is listed as more than 1.06; in the data set with Candida albicans [3], more than 1.06; in the data set with Candida tropicalis [4], 1.06. The MIC80 was more than 64 µg/mL with Pichia kudriavzevii [1]; more than 64 µg/mL in the data set on Candida albicans [2]; more than 64 µg/mL in the data set on Candida albicans [3]; 64 µg/mL in the data set with Candida tropicalis [4]; more than 64 µg/mL in the data set with Candida tropicalis [5]; more than 64 µg/mL against Pichia kudriavzevii [6].

Take `O=C(/C=C/c1ccco1)/C=C/c1ccco1`: the “fractional inhibitory concentration index (FICI)” value in the data set on Pichia kudriavzevii [1] is more than 1.06; with Candida albicans [3], more than 1.06; in the data set with Candida tropicalis [4], 0.313. The MIC80 in the data set with Pichia kudriavzevii [1] is more than 64 µg/mL; against Candida albicans [2] it was more than 64 µg/mL; with Candida albicans [3], more than 64 µg/mL; in the data set on Candida tropicalis [4] it was 16 µg/mL; against Candida tropicalis [5], more than 64 µg/mL; in the data set on Pichia kudriavzevii [6] it was more than 64 µg/mL.

In the case of `COc1cccc(/C=C2\CC/C(=C\c3cccc(OC)c3OC)C2=O)c1OC`, the “fractional inhibitory concentration index (FICI)” value in the data set with Pichia kudriavzevii [1], in the data set with Candida albicans [3] and in the data set with Candida tropicalis [4] was more than 1.06 in each case. For the same compound, the MIC80 in the data set on Pichia kudriavzevii [1], with Candida albicans [2], with Candida albicans [3], with Candida tropicalis [4], in the data set on Candida tropicalis [5] and in the data set on Pichia kudriavzevii [6] was more than 64 µg/mL each time.

Consider `O=C(/C=C/c1c(Cl)cccc1Cl)/C=C/c1c(Cl)cccc1Cl`, for which the “fractional inhibitory concentration index (FICI)” value in the data set with Pichia kudriavzevii [1], in the data set with Candida albicans [3] and with Candida tropicalis [4] was more than 1.06 each time. In addition, the MIC80 with Pichia kudriavzevii [1], in the data set on Candida albicans [2], in the data set on Candida albicans [3], in the data set with Candida tropicalis [4], in the data set with Candida tropicalis [5] and against Pichia kudriavzevii [6] was more than 64 µg/mL each time.

Turning to `O=C(/C=C/c1ccc2c(c1)OCO2)/C=C/c1ccc2c(c1)OCO2`, the “fractional inhibitory concentration index (FICI)” value is on record as 0.094 in the data set on Pichia kudriavzevii [1], 0.563 in the data set with Candida albicans [3] and 0.313 in the data set with Candida tropicalis [4]. In addition, the MIC80 is 2 µg/mL in the data set with Pichia kudriavzevii [1]; more than 64 µg/mL in the data set on Candida albicans [2]; 32 µg/mL with Candida albicans [3]; 16 µg/mL in the data set with Candida tropicalis [4]; more than 64 µg/mL with Candida tropicalis [5]; more than 64 µg/mL against Pichia kudriavzevii [6]. For the same compound, the viability at 24 h, 16 ug/ml in data set [7] worked out at 88%. Also, the viability at 24 h, 32 ug/ml in data set [8] amounted to 71%.

`CN(C)c1ccc(/C=C/C(=O)/C=C/c2ccc(N(C)C)cc2)cc1`: the entries for the “fractional inhibitory concentration index (FICI)” value with Pichia kudriavzevii [1], in the data set on Candida albicans [3] and with Candida tropicalis [4] were more than 1.06, more than 1.06 and 0.563, respectively. Also, the MIC80 was more than 64 µg/mL in the data set with Pichia kudriavzevii [1]; more than 64 µg/mL against Candida albicans [2]; more than 64 µg/mL in the data set on Candida albicans [3]; 32 µg/mL in the data set with Candida tropicalis [4]; more than 64 µg/mL against Candida tropicalis [5]; more than 64 µg/mL with Pichia kudriavzevii [6].

Turning to `O=C(/C=C(O)/C=C/c1ccc(O)c(O)c1)/C=C/c1ccc(O)c(O)c1`, the “fractional inhibitory concentration index (FICI)” value is given as 0.563 with Pichia kudriavzevii [1], 0.125 in the data set with Candida albicans [3] and 0.125 with Candida tropicalis [4]. Further, the MIC80 in the data set on Pichia kudriavzevii [1] worked out at 2 µg/mL; in the data set on Candida albicans [2], 64 µg/mL (≈ 188 µM); in the data set on Candida albicans [3], 4 µg/mL; in the data set on Candida tropicalis [4], 4 µg/mL; with Candida tropicalis [5], 64 µg/mL (≈ 188 µM); against Pichia kudriavzevii [6], 4 µg/mL (≈ 11.8 µM).

`O=C(/C=C/c1ccc(Cl)cc1)/C=C/c1ccc(Cl)cc1`: the “fractional inhibitory concentration index (FICI)” value in the data set with Pichia kudriavzevii [1] is on record as more than 1.06; in the data set on Candida albicans [3], more than 1.06; with Candida tropicalis [4], 0.313. Also, the MIC80 in the data set with Pichia kudriavzevii [1] is more than 64 µg/mL; with Candida albicans [2] it was more than 64 µg/mL; in the data set with Candida albicans [3], more than 64 µg/mL; in the data set with Candida tropicalis [4] it was 16 µg/mL; in the data set with Candida tropicalis [5], more than 64 µg/mL; against Pichia kudriavzevii [6], more than 64 µg/mL.

`COc1ccc(/C=C/C(=O)/C=C/c2ccc(OC)c(O)c2)cc1O`: the figures for the “fractional inhibitory concentration index (FICI)” value in the data set with Pichia kudriavzevii [1], in the data set with Candida albicans [3] and with Candida tropicalis [4] were more than 1.06, 0.563 and 0.188, respectively. Moreover, the MIC80 was more than 64 µg/mL in the data set with Pichia kudriavzevii [1]; more than 64 µg/mL in the data set with Candida albicans [2]; 32 µg/mL in the data set on Candida albicans [3]; 8 µg/mL in the data set with Candida tropicalis [4]; more than 64 µg/mL against Candida tropicalis [5]; more than 64 µg/mL against Pichia kudriavzevii [6].

For `COc1ccc(/C=C/C(=O)/C=C/c2ccc(OC)cc2)cc1`, the “fractional inhibitory concentration index (FICI)” value in the data set on Pichia kudriavzevii [1], in the data set with Candida albicans [3] and in the data set with Candida tropicalis [4] was more than 1.06 each time. The MIC80 in the data set on Pichia kudriavzevii [1], against Candida albicans [2], in the data set with Candida albicans [3], in the data set with Candida tropicalis [4], with Candida tropicalis [5] and with Pichia kudriavzevii [6] was more than 64 µg/mL throughout.

With `COc1cc(/C=C/C(=O)CC(=O)/C=C/c2ccc(O)c(OC)c2)ccc1O` [CURCUMIN], the “fractional inhibitory concentration index (FICI)” value in the data set on Pichia kudriavzevii [1], with Candida albicans [3] and in the data set on Candida tropicalis [4] was 0.188 each time. The MIC80 with Pichia kudriavzevii [1], in the data set with Candida albicans [3] and with Candida tropicalis [4] was 8 µg/mL in each case. For the same compound, the viability at 24 h, 16 ug/ml in data set [7] came to 80%. In addition, the viability at 24 h, 32 ug/ml in data set [8] was found to be 22%.

Take `O=C(/C=C/c1ccc(Br)cc1)/C=C/c1ccc(Br)cc1`: the “fractional inhibitory concentration index (FICI)” value with Pichia kudriavzevii [1] is listed as more than 1.06; with Candida albicans [3], more than 1.06; in the data set on Candida tropicalis [4], 0.563. For the same compound, the MIC80 in the data set on Pichia kudriavzevii [1] is more than 64 µg/mL; in the data set with Candida albicans [2] it was more than 64 µg/mL; in the data set with Candida albicans [3], more than 64 µg/mL; with Candida tropicalis [4], 32 µg/mL; with Candida tropicalis [5], more than 64 µg/mL; against Pichia kudriavzevii [6], more than 64 µg/mL.

Turning to `O=C(/C=C/c1ccc(Cl)c(Cl)c1)/C=C/c1ccc(Cl)c(Cl)c1`, the “fractional inhibitory concentration index (FICI)” value in the data set on Pichia kudriavzevii [1], in the data set with Candida albicans [3] and in the data set with Candida tropicalis [4] was more than 1.06 each time. Further, the MIC80 in the data set on Pichia kudriavzevii [1], against Candida albicans [2], in the data set on Candida albicans [3], in the data set on Candida tropicalis [4], against Candida tropicalis [5] and against Pichia kudriavzevii [6] was more than 64 µg/mL throughout.

Consider `O=C1/C(=C/c2ccc3c(c2)OCO3)CC/C1=C\c1ccc2c(c1)OCO2`, for which the “fractional inhibitory concentration index (FICI)” value in the data set with Pichia kudriavzevii [1] was more than 1.06; with Candida albicans [3], more than 1.06; in the data set with Candida tropicalis [4] it was 1.06. Besides, the MIC80 was more than 64 µg/mL in the data set on Pichia kudriavzevii [1]; more than 64 µg/mL with Candida albicans [2]; more than 64 µg/mL in the data set on Candida albicans [3]; 64 µg/mL in the data set on Candida tropicalis [4]; more than 64 µg/mL with Candida tropicalis [5]; more than 64 µg/mL in the data set on Pichia kudriavzevii [6].

In the case of `O=C(/C=C/c1ccc(Cl)cc1Cl)/C=C/c1ccc(Cl)cc1Cl`, the “fractional inhibitory concentration index (FICI)” value in the data set with Pichia kudriavzevii [1] is recorded as more than 1.06; with Candida albicans [3], more than 1.06; in the data set on Candida tropicalis [4], 0.313. For the same compound, the MIC80 in the data set with Pichia kudriavzevii [1] is more than 64 µg/mL; in the data set on Candida albicans [2] it was more than 64 µg/mL; in the data set with Candida albicans [3] it was more than 64 µg/mL; in the data set with Candida tropicalis [4] it was 16 µg/mL; in the data set on Candida tropicalis [5] it was more than 64 µg/mL; with Pichia kudriavzevii [6], more than 64 µg/mL.

Turning to `COc1ccc(/C=C2\CC/C(=C\c3ccc(OC)c(OC)c3)C2=O)cc1OC`, the entries for the “fractional inhibitory concentration index (FICI)” value in the data set on Pichia kudriavzevii [1], in the data set with Candida albicans [3] and with Candida tropicalis [4] were more than 1.06, more than 1.06 and 0.313, respectively. The MIC80 is more than 64 µg/mL in the data set with Pichia kudriavzevii [1]; more than 64 µg/mL against Candida albicans [2]; more than 64 µg/mL with Candida albicans [3]; 16 µg/mL in the data set on Candida tropicalis [4]; more than 64 µg/mL with Candida tropicalis [5]; more than 64 µg/mL in the data set on Pichia kudriavzevii [6].

Source of the values: ChEMBL document CHEMBL4261491, “Synthesis and synergistic antifungal effects of monoketone derivatives of curcumin against fluconazole-resistant Candida spp” (Medchemcomm, 2017).
